Measured values reported in ChEMBL document CHEMBL4477175, “Sclerotiamide: The First Non-Peptide-Based Natural Product Activator of Bacterial Caseinolytic Protease P” (J Nat Prod, 2016).
Activity calls are given as the source filed them. No cut-off for these calls is given here. Bridge positions count the residues as written; N and C are the ends. Square brackets hold non-standard residues; d marks the D form. Peptide text beside a SMILES is read from it. * marks the point of attachment. X1 = O=C(/C=C/C=C/C=C/C=C/C=C/C(=O)*)NC1=C(O)CCC1=O; Pro(4R-Me) = C[C@H]1CN[C@H](C(=O)O)C1; NMeA = CN[C@@H](C)C(=O)O

How the values were obtained:
[1] = biological target: ATP-dependent Clp protease proteolytic subunit (Escherichia coli (strain K12)) (UniProt P0A6G7); test: Activation of Escherichia coli BLR (DE3) ClpP using bovine milk FITC-beta casein as substrate assessed as change in relative fluorescent units at 50 uM preincubated for 15 mins followed by substrate addition measured every 30 mins for 6 hrs by fluorescence assay
Sequence of ATP-dependent Clp protease proteolytic subunit (Escherichia coli (strain K12)) (P0A6G7 whole entry): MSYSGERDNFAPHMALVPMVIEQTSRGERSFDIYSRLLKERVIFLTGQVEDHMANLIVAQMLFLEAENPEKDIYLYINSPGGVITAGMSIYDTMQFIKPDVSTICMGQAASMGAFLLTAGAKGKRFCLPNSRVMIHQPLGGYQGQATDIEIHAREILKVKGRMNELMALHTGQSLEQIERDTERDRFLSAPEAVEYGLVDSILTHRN
Procedure, shortened: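 Single-concentration screen: 300 nM tetradecameric recombinant E. coli ClpP in 25 mM Tris-HCl pH 7.5, 100 mM KCl, preincubated with compound (50 µM) 15 min at 37 °C. FITC-β-casein added (final 1.92 µM). Kept at 37 °C; fluorescence (ex 485/em 538 nm) read every 30 min for 6 h. ΔRFU = well minus 1% DMSO well; hits had end-point above 22 500 RFU.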

[2] = biological target: T1, ATP-dependent Clp protease proteolytic subunit (Escherichia coli (strain K12), UniProt P0A6G7); test: Activation of Escherichia coli BLR (DE3) ClpP using Abz-DFAPKMALVPYNO2 as substrate assessed as degradation of substrate peptide preincubated for 15 mins followed by substrate addition measured every 30 mins for 2 hrs by fluorescence assay
T1 sequence (P0A6G7 whole entry): as above
Procedure, shortened: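 His-tagged EcClpP, 25 nM tetradecamer, in 25 mM HEPES pH 7.5, 100 mM KCl, 5 mM MgCl2, 10% glycerol, 1 mM DTT. Preincubated with a concentration range of compound for 15 min at 30 °C, then 15 µM final decapeptide added. Read at 30 °C, ex 320/em 420 nm. DMSO-subtracted ΔRFU was fitted for apparent activation constant (Kapp).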

[3] = biological target: ATP-dependent Clp protease proteolytic subunit (Escherichia coli (strain K12)) (UniProt P0A6G7); test: Ratio of EC50 for Escherichia coli BLR (DE3) ClpP using FITC-beta casein as substrate to ratio of EC50 for Escherichia coli ClpP using Abz-DFAPKMALVPYNO2 as substrate
[4] = biological target: T1, ATP-dependent Clp protease proteolytic subunit; test: Activation of Escherichia coli BLR (DE3) ClpP using FITC-beta casein as substrate assessed as degradation of substrate peptide preincubated for 15 mins followed by substrate addition measured every 30 mins for 6 hrs by fluorescence assay
[5] = biological target: ATP-dependent Clp protease proteolytic subunit (Escherichia coli (strain K12)) (UniProt P0A6G7); test: Activation of Escherichia coli BLR (DE3) ClpP using beta casein as substrate at 50 uM preincubated for 15 mins followed by substrate addition measured every 30 mins by SDS-PAGE; conditions: TDE = time-dependent effect
Procedure, shortened: (§1)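 His-tagged ClpP (E. coli or B. subtilis) expressed with IPTG overnight at 25 °C and purified by Ni-NTA and gel filtration. 420 nM tetradecamer in 25 mM Tris-HCl pH 7.5, 100 mM KCl, preincubated with compound 15 min at 37 °C. Bovine β-casein added (final 7.5 µM). Quenched in Laemmli buffer at 5 min, 30 min, 1 h and/or 2 h. β-Casein band loss read on 10% Bis-Tris SDS-PAGE.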

[6] = biological target: ATP-dependent Clp protease proteolytic subunit (Bacillus subtilis (strain 168)) (UniProt P80244); test: Activation of Bacillus subtilis ClpP expressed in Escherichia coli BL21 (DE3) using beta casein as substrate at 50 uM preincubated for 15 mins followed by substrate addition measured every 30 mins by SDS-PAGE; procedure, shortened: as §1
Sequence of ATP-dependent Clp protease proteolytic subunit (Bacillus subtilis (strain 168)) (P80244 whole entry, looked up): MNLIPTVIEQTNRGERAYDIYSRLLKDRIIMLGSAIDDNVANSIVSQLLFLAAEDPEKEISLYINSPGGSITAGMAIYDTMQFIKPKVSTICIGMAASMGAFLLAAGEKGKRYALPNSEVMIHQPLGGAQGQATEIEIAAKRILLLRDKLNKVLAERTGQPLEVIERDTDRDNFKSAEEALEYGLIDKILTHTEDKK

Bacillus [7] = test: Activation of Bacillus subtilis ClpP expressed in Escherichia coli BL21 (DE3) using FITC-beta casein as substrate assessed as degradation of substrate peptide at 50 uM preincubated for 15 mins followed by substrate addition measured every 30 mins for 2 hrs by fluorescence assay
Escherichia coli = test: Antibacterial activity against Escherichia coli M5418 harboring deltaacrB/deltaacrD/deltaacrEF::spc deltaemrBdeltaemrYdeltaentS::cam deltamacB deltamdtC deltamdtF mutant assessed as bacterial growth inhibition at 100 uM after 18 hrs by 2-fold dilution method; format: functional, organism-based
Procedure, shortened: (§2)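 Broth dilution MIC: cells subcultured 1:100 in LB and grown to OD600 ~1.0. Inoculated at 10^5 cells/mL in LB with 2-fold increasing compound concentrations, up to 100 µM. Incubated 18 h at 37 °C; growth scored visually.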

Pseudomonas aeruginosa = test: Antibacterial activity against Pseudomonas aeruginosa PAO1116 harboring deltamexAB-oprM/deltamexCD-oprj/deltamexEF-oprN/deltaJK/deltamexXY/deltatriABC mutant assessed as bacterial growth inhibition at 100 uM after 18 hrs by 2-fold dilution method; format: functional, organism-based; procedure, shortened: as §2
Beta-casein (Bos taurus) = biological target: T2, Beta-casein (Bos taurus) (UniProt P02666); test: Intrinsic proteolytic activity against fluorescein isothiocyanate-conjugated bovine milk beta casein at 50 uM preincubated for 15 mins followed by substrate addition measured every 30 mins for 6 hrs by fluorescence assay
T2 sequence (whole entry): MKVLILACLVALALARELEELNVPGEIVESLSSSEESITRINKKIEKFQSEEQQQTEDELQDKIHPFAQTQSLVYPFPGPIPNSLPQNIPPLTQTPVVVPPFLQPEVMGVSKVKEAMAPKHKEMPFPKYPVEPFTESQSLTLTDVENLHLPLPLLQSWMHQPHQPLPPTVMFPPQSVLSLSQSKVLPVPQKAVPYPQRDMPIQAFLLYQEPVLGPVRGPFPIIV
Procedure, shortened: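 Enzyme-free control: compound (50 µM) incubated with FITC-β-casein (1.92 µM) in 25 mM Tris-HCl pH 7.5, 100 mM KCl. Substrate cleavage read as fluorescence at 538 nm emission after 485 nm excitation.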

[8] = biological target: ATP-dependent Clp protease proteolytic subunit (Bacillus subtilis (strain 168)) (UniProt P80244); test: Activation of Bacillus subtilis ClpP expressed in Escherichia coli BL21 (DE3) using beta casein as substrate at 25 uM preincubated for 15 mins followed by substrate addition measured every 30 mins by SDS-PAGE
Procedure, shortened: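 Recombinant His-tagged BsClpP (Ni-NTA then gel filtration), 420 nM tetradecamer in 25 mM Tris-HCl pH 7.5, 100 mM KCl, preincubated with compound for 15 min at 37 °C. Bovine β-casein added to 7.5 µM final. Reactions quenched in Laemmli buffer at 80 °C after 5 min, 30 min, 1 h and/or 2 h. Loss of the β-casein band was followed on a 10% Bis-Tris SDS gel.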

Bacillus [9] = test: Activation of Bacillus subtilis ClpP expressed in Escherichia coli BL21 (DE3) using FITC-beta casein as substrate assessed as degradation of substrate peptide at 25 uM preincubated for 15 mins followed by substrate addition measured every 30 mins for 6 hrs by fluorescence assay

SMILES	Activity [1]	EC50 [2] [µM]	EC50 [4] [µM]	also measured
CC1(C)C=Cc2c(ccc3c2NC(=O)[C@@]32C[C@@]34NC(=O)[C@]5(CCCN5C3=O)C[C@H]4C2(C)C)O1	inactive			
C[C@@H]1C[C@H]2C(=O)OC[C@H](NC(=O)[C@H](Cc3ccccc3)NC(=O)/C=C/C=C/C=C/C=C/C=C/C(=O)NC3=C(O)CCC3=O)C(=O)N3CCC[C@H]3C(=O)N(C)[C@@H](C)C(=O)N[C@@H](C)C(=O)N2C1 (X1-FSP[NMeA]A[Pro(4R-Me)]; ester 2-C)		0.1	1.2	Ratio EC50 [3]: 10
C=CC(C)(C)[C@@]12Nc3c(ccc4c3C=CC(C)(C)O4)[C@]1(O)C[C@H]1C(=O)N3CCC[C@]3(O)C(=O)N12	inactive			
CC1(C)C=Cc2c(ccc3c4c(n(O)c23)C(C)(C)C2C[C@]35CCCN3C(=O)[C@]2(NC5=O)C4=O)O1 (some centres not stated)	inactive			
CC1(C)C=Cc2c(ccc3c4c([nH]c23)C(C)(C)C2C[C@]35CCCN3C(=O)[C@@]2(C4)NC5=O)O1 (some centres not stated)	inactive			
CC1(C)C=Cc2c(ccc3c2[N+]([O-])=C2C3=C[C@@]34NC(=O)[C@]5(CCCN5C3=O)CC4C2(C)C)O1 (some centres not stated)	inactive			
CC1(C)C=Cc2c(ccc3c2NC(=O)[C@@]32[C@H](O)[C@@]34NC(=O)[C@]5(CCCN5C3=O)C[C@H]4C2(C)C)O1 [SCLEROTIAMIDE]	29900 RFU	39.6	87.5	Activity [5]: Tde; Activity [6]: inactive; Activity (Bacillus [7]): inactive; Activity (Escherichia coli): inactive; Activity (Pseudomonas aeruginosa): inactive; Ratio EC50 [3]: 2.2; Activity (Beta-casein (Bos taurus)): inactive
CCOC(=O)[C@@H]1C(=O)C[C@@](O)(c2ccc(Br)cc2)C[C@H]1C=C(Cl)Cl		25.4	22.2	Activity [8]: inactive; Activity (Bacillus [9]): inactive
